7 molecules from ChEMBL document CHEMBL1148746, “Functional characterization of Tet-AMPA [tetrazolyl-2-amino-3-(3-hydroxy-5-methyl- 4-isoxazolyl)propionic acid] analogues at ionotropic glutamate receptors GluR1-GluR4. The molecular basis for the functional selectivity profile of 2-Bn-Tet-AMPA” (J Med Chem, 2007) can be followed below.

The target in assay [1] is Glutamate receptor 4 (Rattus norvegicus) (UniProt P19493). The assay is described as follows: Agonist activity at GluR4 expressed in HEK293 cells relative to S-Glutamate by Fluo-4/Ca2+ assay.
Sequence of Glutamate receptor 4 (Rattus norvegicus) (P19493 whole entry, looked up): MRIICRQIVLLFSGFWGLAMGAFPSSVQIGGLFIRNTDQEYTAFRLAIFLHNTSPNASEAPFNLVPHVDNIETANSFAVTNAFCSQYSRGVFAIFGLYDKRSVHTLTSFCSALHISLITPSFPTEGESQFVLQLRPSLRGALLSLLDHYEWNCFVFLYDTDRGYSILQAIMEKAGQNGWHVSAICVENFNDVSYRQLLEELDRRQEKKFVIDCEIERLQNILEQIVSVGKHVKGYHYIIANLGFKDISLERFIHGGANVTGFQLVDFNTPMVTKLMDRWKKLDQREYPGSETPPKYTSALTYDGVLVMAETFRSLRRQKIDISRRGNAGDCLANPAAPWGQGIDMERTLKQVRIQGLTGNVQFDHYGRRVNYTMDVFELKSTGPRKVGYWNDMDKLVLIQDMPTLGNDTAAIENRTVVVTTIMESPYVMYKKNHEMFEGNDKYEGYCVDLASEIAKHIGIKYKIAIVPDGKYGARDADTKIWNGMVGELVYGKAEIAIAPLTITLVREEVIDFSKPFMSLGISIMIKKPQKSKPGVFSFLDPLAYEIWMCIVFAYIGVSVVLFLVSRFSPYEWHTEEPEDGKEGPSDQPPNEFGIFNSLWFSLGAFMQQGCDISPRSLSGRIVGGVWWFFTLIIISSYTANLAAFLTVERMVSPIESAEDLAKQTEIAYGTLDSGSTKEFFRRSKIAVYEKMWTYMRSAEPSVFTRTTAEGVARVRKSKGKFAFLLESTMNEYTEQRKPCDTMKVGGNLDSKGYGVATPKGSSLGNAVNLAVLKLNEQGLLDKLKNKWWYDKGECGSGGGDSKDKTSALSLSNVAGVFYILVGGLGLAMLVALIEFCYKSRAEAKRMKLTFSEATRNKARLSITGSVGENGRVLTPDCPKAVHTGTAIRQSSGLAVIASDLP
For assay [2] the target is unchanged. The assay is described as follows: Agonist activity at GluR4 expressed in HEK293 cells by Fluo-4/Ca2+ assay.
Assay [3] deals with Glutamate receptor 2 (Rattus norvegicus) (UniProt P19491). Description: Agonist activity at GluR2Q expressed in HEK293 cells by Fluo-4/Ca2+ assay.
Sequence of Glutamate receptor 2 (Rattus norvegicus) (P19491 whole entry, looked up): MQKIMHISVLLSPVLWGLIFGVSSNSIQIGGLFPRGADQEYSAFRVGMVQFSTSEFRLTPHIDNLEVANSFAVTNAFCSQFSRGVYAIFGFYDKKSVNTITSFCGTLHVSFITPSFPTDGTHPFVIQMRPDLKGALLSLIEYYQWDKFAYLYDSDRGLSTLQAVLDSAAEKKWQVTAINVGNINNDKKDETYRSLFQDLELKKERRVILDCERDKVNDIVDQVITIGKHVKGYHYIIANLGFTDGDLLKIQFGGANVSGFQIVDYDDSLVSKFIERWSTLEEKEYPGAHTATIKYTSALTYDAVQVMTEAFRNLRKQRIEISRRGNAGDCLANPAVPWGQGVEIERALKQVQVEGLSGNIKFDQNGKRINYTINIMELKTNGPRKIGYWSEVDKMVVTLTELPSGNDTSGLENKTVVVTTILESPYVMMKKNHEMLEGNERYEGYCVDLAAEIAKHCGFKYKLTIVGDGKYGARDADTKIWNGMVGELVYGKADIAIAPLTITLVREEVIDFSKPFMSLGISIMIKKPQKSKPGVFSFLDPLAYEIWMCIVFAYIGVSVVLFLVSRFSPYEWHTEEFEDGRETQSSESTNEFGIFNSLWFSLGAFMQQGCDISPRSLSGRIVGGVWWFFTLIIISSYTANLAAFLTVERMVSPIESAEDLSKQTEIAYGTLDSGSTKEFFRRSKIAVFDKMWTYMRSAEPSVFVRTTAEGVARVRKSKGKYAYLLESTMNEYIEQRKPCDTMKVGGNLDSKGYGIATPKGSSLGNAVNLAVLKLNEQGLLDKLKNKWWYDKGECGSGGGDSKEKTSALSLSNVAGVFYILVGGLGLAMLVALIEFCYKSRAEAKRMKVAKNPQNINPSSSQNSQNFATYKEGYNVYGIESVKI
The target of assay [4] is Glutamate receptor 1 (Rattus norvegicus) (UniProt P19490). The assay is described as follows: Agonist activity at GluR1 expressed in HEK293 cells by Fluo-4/Ca2+ assay.
Sequence of Glutamate receptor 1 (Rattus norvegicus) (P19490 whole entry, looked up): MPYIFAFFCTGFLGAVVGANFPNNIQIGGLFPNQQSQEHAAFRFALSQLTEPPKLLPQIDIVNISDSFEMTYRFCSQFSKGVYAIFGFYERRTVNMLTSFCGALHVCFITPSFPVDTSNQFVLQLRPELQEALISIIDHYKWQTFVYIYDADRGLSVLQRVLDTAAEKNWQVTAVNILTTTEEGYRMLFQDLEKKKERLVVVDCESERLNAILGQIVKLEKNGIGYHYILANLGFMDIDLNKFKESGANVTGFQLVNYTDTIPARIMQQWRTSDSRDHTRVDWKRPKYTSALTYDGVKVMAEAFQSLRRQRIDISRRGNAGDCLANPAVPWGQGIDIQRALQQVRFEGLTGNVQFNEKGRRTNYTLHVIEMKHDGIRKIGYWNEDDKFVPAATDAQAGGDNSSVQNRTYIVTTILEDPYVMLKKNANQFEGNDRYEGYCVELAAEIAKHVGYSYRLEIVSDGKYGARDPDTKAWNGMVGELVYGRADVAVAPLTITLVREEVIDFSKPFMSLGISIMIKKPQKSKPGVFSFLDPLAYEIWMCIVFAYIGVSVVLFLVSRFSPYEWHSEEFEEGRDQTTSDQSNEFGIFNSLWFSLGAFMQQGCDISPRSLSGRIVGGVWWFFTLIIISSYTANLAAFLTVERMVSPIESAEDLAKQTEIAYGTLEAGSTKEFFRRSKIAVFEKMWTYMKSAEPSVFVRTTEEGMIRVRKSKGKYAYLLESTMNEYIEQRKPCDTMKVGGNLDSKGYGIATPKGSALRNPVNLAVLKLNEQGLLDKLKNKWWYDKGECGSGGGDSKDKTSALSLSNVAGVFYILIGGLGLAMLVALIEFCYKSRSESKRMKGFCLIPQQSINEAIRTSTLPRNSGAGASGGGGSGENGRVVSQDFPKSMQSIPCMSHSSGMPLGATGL
The target of assay [5] is Glutamate receptor 3 (Rattus norvegicus) (UniProt P19492). The assay is described as follows: Agonist activity at GluR3 expressed in HEK293 cells relative to S-Glutamate by Fluo-4/Ca2+ assay.
Sequence of Glutamate receptor 3 (Rattus norvegicus) (P19492 whole entry, looked up): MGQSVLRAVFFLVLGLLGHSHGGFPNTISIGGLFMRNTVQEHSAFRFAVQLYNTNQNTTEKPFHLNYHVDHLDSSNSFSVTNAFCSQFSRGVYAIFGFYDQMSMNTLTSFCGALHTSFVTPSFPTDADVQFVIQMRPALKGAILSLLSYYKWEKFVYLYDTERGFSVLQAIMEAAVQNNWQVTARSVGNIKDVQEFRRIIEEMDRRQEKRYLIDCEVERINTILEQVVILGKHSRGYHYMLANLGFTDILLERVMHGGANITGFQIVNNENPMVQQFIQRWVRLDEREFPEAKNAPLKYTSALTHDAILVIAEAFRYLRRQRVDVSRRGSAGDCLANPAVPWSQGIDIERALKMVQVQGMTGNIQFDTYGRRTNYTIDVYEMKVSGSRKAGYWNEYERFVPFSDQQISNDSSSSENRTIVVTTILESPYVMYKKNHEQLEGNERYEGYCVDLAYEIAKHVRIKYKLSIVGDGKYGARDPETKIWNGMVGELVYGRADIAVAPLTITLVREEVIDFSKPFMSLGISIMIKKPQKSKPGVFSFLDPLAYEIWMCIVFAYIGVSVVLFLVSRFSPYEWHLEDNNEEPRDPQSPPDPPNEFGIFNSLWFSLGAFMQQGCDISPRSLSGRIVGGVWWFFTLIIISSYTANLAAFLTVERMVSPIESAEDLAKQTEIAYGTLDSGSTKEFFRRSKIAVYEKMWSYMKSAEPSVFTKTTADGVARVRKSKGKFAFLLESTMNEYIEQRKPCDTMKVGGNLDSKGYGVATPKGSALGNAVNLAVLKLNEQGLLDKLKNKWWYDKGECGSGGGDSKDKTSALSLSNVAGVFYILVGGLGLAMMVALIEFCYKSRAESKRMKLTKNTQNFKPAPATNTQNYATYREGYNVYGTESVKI
Assay [6] has the same target. Description: Agonist activity at GluR3 expressed in HEK293 cells by Fluo-4/Ca2+ assay.
Assay [7] addresses Glutamate receptor 1 (Rattus norvegicus) (UniProt P19490). The assay is described as follows: Agonist activity at GluR1 expressed in HEK293 cells relative to S-Glutamate by Fluo-4/Ca2+ assay.
Assay [8] in a line: Agonist activity at GluR1 M686V/I687 mutant expressed in HEK293 cells by Fluo-4/Ca2+ assay. The following applies: Homo sapiens. It is filed as functional, cell-based. Put shortly:
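Rat GluR1i mutants, cDNA sequence-verified, transiently transfected into HEK293 cells and kept 2-3 weeks under 3 mg/mL G-418 selection to make polyclonal cells. Cells were plated 16-24 h ahead, loaded with Fluo-4/AM for 1 h at 37 °C, then held in HBSS with 20 mM HEPES, 10 mM CaCl2, 2.5 mM probenecid and 100 µM CTZ, pH 7.4. Fluorescence (ex 485/em 520 nm) was read up to 60 s after agonist addition.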

The target of assay [9] is Glutamate receptor 4 (Homo sapiens) (UniProt P48058). Description: Agonist activity at GluR4 expressed in Xenopus oocyte cells relative to S-Glutamate. In kind it is functional, cell-based. Put shortly:
(§1)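 Rat GluR1i mutant or GluR4i cRNA expressed in Xenopus oocytes, recorded by two-electrode voltage clamp 2-3 days after injection. Low-Ca2+ Ringer's (115 mM NaCl, 0.1 mM CaCl2, pH 7.5) was used, with 30 s pretreatment and continuous application of 100 µM CTZ. Peak currents were normalized to 1000 µM glutamate + 100 µM CTZ and fitted to the Hill equation; n = 3.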

The subject of assay [10] is Glutamate receptor 1 (Homo sapiens), P42261 [D417S,M704V,I705A]. The assay is described as follows: Agonist activity at GluR1 D399S/M686V/I687A mutant expressed in Xenopus oocyte cells relative to S-Glutamate. In kind it is functional, cell-based. Put shortly: as §1

One may read the EC50 as the concentration at which the effect is half-maximal.

Sequence of Glutamate receptor 1 (Homo sapiens), P42261 [D417S,M704V,I705A] (P42261 whole entry D417S/M704V/I705A): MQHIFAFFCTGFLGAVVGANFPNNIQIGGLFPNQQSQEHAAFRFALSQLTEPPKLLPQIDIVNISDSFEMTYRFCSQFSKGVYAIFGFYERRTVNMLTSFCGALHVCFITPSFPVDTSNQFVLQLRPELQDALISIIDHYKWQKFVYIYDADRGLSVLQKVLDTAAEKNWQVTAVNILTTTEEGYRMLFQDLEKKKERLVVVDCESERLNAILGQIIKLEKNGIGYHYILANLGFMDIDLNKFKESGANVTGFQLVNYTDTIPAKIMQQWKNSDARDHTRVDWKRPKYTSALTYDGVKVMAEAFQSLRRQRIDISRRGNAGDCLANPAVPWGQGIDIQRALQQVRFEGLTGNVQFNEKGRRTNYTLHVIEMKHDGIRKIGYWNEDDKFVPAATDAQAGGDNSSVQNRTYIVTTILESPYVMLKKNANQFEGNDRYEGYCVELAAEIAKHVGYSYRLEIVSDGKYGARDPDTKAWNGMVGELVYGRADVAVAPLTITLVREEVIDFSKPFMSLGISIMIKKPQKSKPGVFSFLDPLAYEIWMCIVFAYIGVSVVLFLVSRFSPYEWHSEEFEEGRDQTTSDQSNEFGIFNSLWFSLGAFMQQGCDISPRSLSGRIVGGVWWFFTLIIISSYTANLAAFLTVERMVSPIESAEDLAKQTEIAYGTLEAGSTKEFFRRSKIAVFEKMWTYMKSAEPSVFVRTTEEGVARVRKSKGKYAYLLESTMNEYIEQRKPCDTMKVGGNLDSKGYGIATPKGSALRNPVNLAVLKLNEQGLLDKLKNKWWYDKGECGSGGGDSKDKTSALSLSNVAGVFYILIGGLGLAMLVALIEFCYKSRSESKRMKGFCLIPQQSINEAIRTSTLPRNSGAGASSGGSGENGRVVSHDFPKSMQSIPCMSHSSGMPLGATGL

Turning to `CC(C)n1nnc(-c2onc(O)c2CC(N)C(=O)O)n1` (racemic), the values for the RUmax in assay [1], in assay [5] and in assay [7] were 83%, 73% and 73%, respectively. Besides, the EC50 in assay [2] (read-out: EC50) was 160 µM; in assay [3] it was 1000 µM; in assay [4] it was 550 µM; in assay [6] (read-out: EC50) it was 700 µM.

Consider `CCCn1nnc(-c2onc(O)c2CC(N)C(=O)O)n1` (racemic), for which the RUmax in assay [1] stood at 97%; in [5], 85%; in assay [7], 82%. In addition, the EC50 in [2] (read-out: EC50) is 79 µM; in [2] (read-out: Log EC50 (converted)), 63.1 µM; in assay [3], 830 µM; in assay [4], 480 µM; in assay [6] (read-out: EC50), 450 µM; in assay [6] (read-out: Log EC50 (converted)), 398 µM.

Regarding `Cn1nnnc1-c1onc(O)c1CC(N)C(=O)O` (racemic), the RUmax came out at 79% in assay [1] and 22% in assay [5]. The half-maximal effective concentration (EC50) in assay [2] (read-out: EC50) is 3000 µM; in assay [3], greater than 3000 µM; in assay [4] it was greater than 3000 µM; in [6] (read-out: EC50), greater than 3000 µM.

On to `N[C@@H](CCC(=O)O)C(=O)O` [GLUTAMIC ACID], for which the EC50 in assay [8] (read-out: EC50) is 76 µM; in assay [8] (read-out: Log EC50 (converted)), 79.4 µM.

In the case of `CCn1nnc(-c2o[nH]c(=O)c2CC(N)C(=O)O)n1` (racemic), the EC50 in assay [2] (read-out: EC50) is 4 µM; in assay [3] it was 52 µM; in [4], 42 µM; in assay [6] (read-out: EC50) it was 18 µM; in assay [6] (read-out: Log EC50 (converted)), 15.8 µM.

Consider `CCn1nnc(-c2onc(O)c2CC(N)C(=O)O)n1` (racemic), for which the RUmax in [1] was 94%; in [5] it was 95%; in assay [7], 83%.

`NC(Cc1c(O)noc1-c1nnn(Cc2ccccc2)n1)C(=O)O` (racemic): the RUmax worked out at 63% in assay [9] and 60% in assay [10]. In addition, the EC50 in assay [8] (read-out: EC50) turned out to be 500 µM.
